This is an account of results in the RNAGym collection of RNA variant scans (doi:10.1126/science.aae0568).

Fewer inactive variants are shown than the library holds.

B1: tRNA (parent)
chain: GUUCCGUUGGCGUAAUGGUAACGCGUCUCCCUCCUAAGGAGAAGACUGCGGGUUCGAGUCCCGUACGGAACG

The variants in the data set derive from B1. In words: yeast fitness relative to wild type (ratio to wild type); higher = fitter; tRNA-Arg(CCU), competitive growth, 37 C, YPD. The procedure, abridged: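 For this measurement, the tRNA-Arg(CCU) gene was varied by chemical synthesis at a 3% per-site mutation rate across 69 sites, and each variant was placed at the native genomic locus in Saccharomyces cerevisiae. The pooled strains went through a 24-hour competition in YPD at 37°C in six parallel replicates, with amplicons from start and end populations read by 100-nucleotide paired-end sequencing. Darwinian fitness relative to wild type followed from the change in each genotype's frequency. Genotypes needed ≥ 100 starting reads, and estimates < 0.5 were set to 0.5.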
In the case of GUUCUGUUGGCGUAAUGGUAACGCGUCUCCCUCCUAAGGGGAAGUCUGCGGGUUCGAGUCCCGUACGGAACG [C5U A40G A45U], the yeast fitness is 0.638.

As to GUUCUGUUGGCGUAAUGGUAUCGCGUCUCGCUCCUAAGGAGAAGACUGCGGGUUCAAGUCCCGUAAGGAACG [C5U A21U C30G G56A C66A], the yeast fitness was not above 0.5.

With GUUCUGUUGGCGUAAUGGUAUCGCGUCUCCCGCCUAAGGAGAAGACUGCGGGUUCGAGUCCCGUACGGAACG [C5U A21U U32G], the yeast fitness was not above 0.5. For GUUCUGUUGGCGUAAUGGUAUCGCGUCUUGCUCCUAAGGAGAAGACUGCGGGUUCGAGUCCCGUACGGAUCG [C5U A21U C29U C30G A70U] the value was 0.543; for GUUCUGUUGGCGUAAUGGUAACGCGUCUCCCUCCUAAGGAGGAGACUGCGGGUUCGAGUCCCGUCCGGAACG [C5U A42G A65C], 0.596; for GUUCUGUUGGCGUAAUGGUAGCGCGUCUCCCUCCUAAGGAGUAGACUGCGGGUUCGAAUCCCGUAUGGAACG [C5U A21G A42U G58A C66U], 0.706. For the variant GUUCUGUUGGCGUAAUGGUAACGCGUCUCCCUCCUACGGAGAAGAUUGCGGGCUCGAGUCCCGUACGGAACG [C5U A37C C46U U53C], the yeast fitness is not above 0.5. For GUUCUGUUGGCGUAAUGGUAACGCGUCUCCCUCCUAAGGCGAAGACUGCGGGUUCGAGUCCCGUACGGAACG [C5U A40C] the value was 0.851. For GUUCUGUUGGCGUAAUGGUAACGCGUCUCCCUCCUAAGGAGAAGUCUGAGGGUUCGAGUCCCGUACGGAACG [C5U A45U C49A], the yeast fitness is 0.696.

Consider GUUCUGUUGGCGUAAUGGUAACGCGUCUCCCUCCUAAGGAGAGGACUGGGGGUUCGAGUCCCGUACGGCACG [C5U A43G C49G A69C], for which the yeast fitness was not above 0.5.

For the variant GUUCUGUUGGAGUAAUGGUCAGGCGUCUCUGUCCUAAGGAGAAGACUGCGGGUUCGAGUCCCGUACGGAACG [C5U C11A A20C C22G C30U C31G], the yeast fitness is not above 0.5. For GUUCUGUUGGCGUAAUGGUAUCGCGUCUCCCACCUAAGGUGAAGACUGCGGGUUCGAGUCCCGUACGGAACG [C5U A21U U32A A40U] the value was 0.634; for GUUCUGUUGGCGUAAUGGUAGCGCGUCUUCAUCCUAAGGAGAAGACUGCGCGUUCGAGUCCCGUACGGAACG [C5U A21G C29U C31A G51C], not above 0.5. Regarding GUUCUGUUGGCGUAAUGGUAUCGCGUCUCCCUCCUAAGGAGAAGACUGCGGGUUCGUGUACCGUACGGAACG [C5U A21U A57U C60A], the yeast fitness was not above 0.5. Take GUUCUGUUGGCGUAAUGGUAACGCGUCUCCCUCCUAGGGAGAAGACUGCGGGUUCGAGUCCGGUACGCAACG [C5U A37G C62G G68C]: the yeast fitness is not above 0.5. For the variant GUUCUGUUGGCGUAAUGGUAGCGCGUUUCCCUCCUAAGGAAAAGACUGCGGGUUCGAGUCCCGUAAGGAACG [C5U A21G C27U G41A C66A], the yeast fitness was not above 0.5. As for GUUCUGUUGGCGUAAUGGUAGCGCGUCCCCCUCCUGAGGAGAAGACUGCGGGUUAGAGUCCCGUACGGAACG [C5U A21G U28C A36G C55A], the figure is not above 0.5. Regarding GUUCUGUUGGCGUAAUGGUAACGCGUCUCCCUCCUUAGGAGAAGACUGCGGGUUCGAGUUCCGUACGGAACG [C5U A36U C60U], the yeast fitness was 0.81.

With GUUCUGUUGGCGUAAUGGUAACGCGUCUCCCUCCUAGGGAGAAGACUGCGGGUUCGAGUCCCGUACGGAACG [C5U A37G], the yeast fitness was determined as 0.795. Consider GUUCUGUUGGCGUAAUGGUAACGCGUCUCCCUCCUAAGGAGAAGCCUGCGGGUUCAAGUCCCGUACGGAACG [C5U A45C G56A], for which the yeast fitness turned out to be 0.801. Turning to GUUCUGUUGGCGUAAUGGUAACGCGUCUCCCUCCUAAGGAGAAGGCUGCGGGUUCGAGUCCCGUACGGAACG [C5U A45G], the yeast fitness was determined as 0.974.

In the case of GUUCUGUUGGCGUAAUGGUAACGCGUCUCCCUCCUAAGGAGAAGUCUGCGGGUUCGAGUCCCGUACGGAACG [C5U A45U], the yeast fitness is 1.01. For GUUCUGUUGGCGUAAUGGUAACGCGUCUCCCUCCUAAGGGGAAGACUGCGGGUUCAAGUCCCGUACGGCACG [C5U A40G G56A A69C] the value was 0.575.

Regarding GUUCUGUUGGCGUAAUGGUACCGCGUCUCCCUCCUAAGGAGAACAUUGCGGGUUCGAGUCCCGUACGGAACG [C5U A21C G44C C46U], the yeast fitness was 0.532. GUUCUGUUGGCGUAAUGGUAACGCGUCUCCCUCCUAAGGAGAAGCCUGCGGGUUCGAGUCGCGUACGGAACG [C5U A45C C61G]: the yeast fitness worked out at 0.536. With GUUCUGUUGGCGUAAUGGUAGCGCGUCUCCCUCCUAAGGAGUAGACUGCGGGUUCGAGUCCCGUACGGAACG [C5U A21G A42U], the yeast fitness is 0.908. Turning to GUUCUGUUGGCGUAAUGGUAGCGCGUCUCCCUCCUAAGGAGCAGACUGCGGGUUCGAGUCCCGUACGGAACG [C5U A21G A42C], the yeast fitness stood at 0.761. As to GUUCUGUUGGAGUAAUGGUAACGCGUCUCCCUCCUAAGGAGAAGACUGCGGGUUCGAGUCCCGUACGGAACG [C5U C11A], the yeast fitness is 0.586. GUUCUGUUGGCGUAAUGGUAGCGCGUCUCCCUCCUAAGGAGUAGACUGCGGGUGCGAGUCCCGUACGGAACG [C5U A21G A42U U54G]: the yeast fitness was 0.533. With GUUCUGUUGGCGUAAUGGUAACGCGUCUCCCUCCUAAGGAGAGGACUGCGGGUUCGAGUCCCGUACGGCACG [C5U A43G A69C], the yeast fitness stood at 0.72. For GUUCUGUUGGCGUAAUGGUAACGCGUCUCCCUCCUAAGGAGCAGACUGCGGGUUCGAGUCCCGUACUGAACG [C5U A42C G67U], the yeast fitness was 0.69. With GUUCUGUUGGCGUAAUGGUAACGCGUCUCCCUCCUAAGGAGAAGACUGCGGGUUCGUGUCCCGUACGGAACG [C5U A57U], the yeast fitness amounted to 0.663.

GUUCUGUUGGAGUAAUGGUAGCGCGUCUCCCUCCUAAGGAGAAGACUGCGGGUUCGAGUCCCGUACGGAGCG [C5U C11A A21G A70G]: the yeast fitness is not above 0.5. Turning to GUUCUGUUGGCGUAAUGGUAUCGCGUCUCGCUCCUAAGGAGAAGACUGCGGAUUCGAGUCCCGUACGGAUCG [C5U A21U C30G G52A A70U], the yeast fitness was 0.534. For GUUCUGUUGGCGUAAUGGUAACGCGUCUCCCUCCUGAGGAGAAGACUGCGGGUUGGAGUCCCGUAGGGAACG [C5U A36G C55G C66G], the yeast fitness is not above 0.5.

Regarding GUUCUGUUGGCGUAAUGGUAACGCGUCUCCCUCCUAAGGAGAAGGCUGCGGGUUCGAGUCCCGUACAGAACG [C5U A45G G67A], the yeast fitness stood at 0.743. As for GUUCUGUUGGCGUAAUGGUAUCGCGUCUCCCUCCUUAGGAGAAGACUGCGGGUUCGAGUCCCGUGCGGAACG [C5U A21U A36U A65G], the yeast fitness is not above 0.5. As for GUUCUGUUGGCGUAAUGGUAACGCGUCUCCCUCCUAUGGAGUAGACUGCGGGUUCGAGUCCCGUACAGAACG [C5U A37U A42U G67A], the figure is not above 0.5.
